Laboratory results as given in ChEMBL document CHEMBL2429802, “Cytotoxic oxepinochromenone and flavonoids from the flower buds of Rosa rugosa” (J Nat Prod, 2013).

What was measured:
Assay type in all cases: functional, cell-based
[1] = system: MCF7; test: Cytotoxicity against human MCF7 cells assessed as growth inhibition after 72 hrs by MTT assay; settings: MCF7, 72 h
Summary of the method: (§1)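 2500 cells per well seeded in MEM medium and incubated 24 h. Medium then replaced with fresh medium containing compound at 100 to 1.5625 μM (six 2-fold dilutions). OD595 read after MTT on control wells at 0 and 72 h and on treated wells at 72 h. IC50 taken as the concentration inhibiting 50% of cell growth. Paclitaxel served as positive control.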

[2] = system: PC-3; test: Cytotoxicity against human PC3 cells assessed as growth inhibition after 72 hrs by MTT assay; settings: PC-3, 72 h; summary of the method: as §1
[3] = Cytotoxicity against human SH-SY5Y cells assessed as growth inhibition after 72 hrs by MTT assay; summary of the method: as §1
[4] = system: A549; test: Cytotoxicity against human A549 cells assessed as growth inhibition after 72 hrs by MTT assay; settings: A549, 72 h; summary of the method: as §1
[5] = system: NB-4; test: Cytotoxicity against human NB4 cells assessed as growth inhibition after 72 hrs by MTT assay; settings: NB-4, 72 h; summary of the method: as §1

## COc1ccc2c(c1CCO)O[C@@H](c1ccc(O)cc1O)CC2
[1]
  IC50: > 10 µM
[2]
  IC50: > 10 µM
[3]
  IC50: > 10 µM
[4]
  IC50: > 10 µM
[5]
  IC50: > 10 µM

## COc1cc2c(=O)cc(-c3ccc(O)c(O)c3)oc2c(C(C)=O)c1OC
[1]
  IC50: 2.8 µM
[2]
  IC50: 8.4 µM
[3]
  IC50: 4.3 µM
[4]
  IC50: 1.2 µM
[5]
  IC50: 3.6 µM

## COC(=O)c1cc(O)cc2oc(-c3ccc(OC)cc3)cc(=O)c12
[1]
  IC50: 2.3 µM
[2]
  IC50: 4.8 µM
[3]
  IC50: 2.5 µM
[4]
  IC50: 6.7 µM
[5]
  IC50: 2.2 µM

## O=C(OC[C@H]1O[C@@H](Oc2c(-c3ccc(O)cc3)oc3cc(O)cc(O)c3c2=O)[C@H](O)[C@@H](O)[C@@H]1O)c1ccc(O)cc1
[1]
  IC50: 7.3 µM
[2]
  IC50: > 10 µM
[3]
  IC50: 8.2 µM
[4]
  IC50: > 10 µM
[5]
  IC50: 4.7 µM

## COc1cc2c(cc1OC)[C@@H](O)[C@H](c1ccc(O)cc1)CO2
[1]
  IC50: > 10 µM
[2]
  IC50: > 10 µM
[3]
  IC50: > 10 µM
[4]
  IC50: > 10 µM
[5]
  IC50: > 10 µM

## COc1ccc([C@@H]2COc3cc(OC)c(O)cc3[C@H]2O)cc1
[1]
  IC50: > 10 µM
[2]
  IC50: > 10 µM
[3]
  IC50: > 10 µM
[4]
  IC50: > 10 µM
[5]
  IC50: > 10 µM

## COc1c(O)ccc(C/C=C/c2ccc3c(c2)OCO3)c1OC
[1]
  IC50: > 10 µM
[2]
  IC50: > 10 µM
[3]
  IC50: > 10 µM
[4]
  IC50: > 10 µM
[5]
  IC50: > 10 µM

## COc1cc(/C=C/Cc2ccc(O)c(OC)c2OC)cc2c1OCO2
[1]
  IC50: > 10 µM
[2]
  IC50: > 10 µM
[3]
  IC50: > 10 µM
[4]
  IC50: > 10 µM
[5]
  IC50: > 10 µM

## COC(=O)[C@@]1(O)c2c(oc(-c3ccc(O)cc3)cc2=O)OC=C[C@@H]1O
[1]
  IC50: > 10 µM
[2]
  IC50: 6.8 µM
[3]
  IC50: > 10 µM
[4]
  IC50: 7.2 µM
[5]
  IC50: > 10 µM

## CC(=O)O[C@H]1C(=O)[C@@]2(C)[C@H]([C@H](OC(=O)c3ccccc3)[C@]3(O)C[C@H](OC(=O)[C@H](O)[C@@H](NC(=O)c4ccccc4)c4ccccc4)C(C)=C1C3(C)C)[C@]1(OC(C)=O)CO[C@@H]1C[C@@H]2O [PACLITAXEL]
[3]
  IC50: 0.2 µM
